Tests used:
786-0 = test: In vitro antitumor activity against renal 786-0 tumor cell lines; format: functional, cell-based, Homo sapiens
COLO 205 = test: In vitro antitumor activity against colon COLO 205 tumor cell lines; format: functional, cell-based, Homo sapiens; details: colo 205
HL-60 = test: In vitro antitumor activity against leukemia HL-60(TB) tumor cell lines; format: functional, cell-based, Homo sapiens; details: hl-60
MDA-MB-435 = test: In vitro antitumor activity against breast MDA-MB-435 tumor cell lines; format: functional, cell-based, Homo sapiens; details: mda-mb-435
M14 = test: In vitro antitumor activity against melanoma M14 tumor cell lines; format: functional, cell-based, Homo sapiens; details: m14
MOLT-4 = test: In vitro antitumor activity against leukemia MOLT-4 tumor cell lines; format: functional, cell-based, Homo sapiens; details: molt-4
MCF7 = test: In vitro antitumor activity against breast MCF-7 tumor cell lines; format: functional, cell-based, Homo sapiens; details: mcf7
Homo sapiens [1] = species: Homo sapiens; test: Concentration giving 500 zone units against H116 colon tumor cell lines; format: functional
Outline: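 Disk diffusion soft agar colony formation assay on human H116 colon tumor cells. Each sample was applied to a disk as 15 µL, and activity was read as zone units. The value is the sample concentration that gave 500 zone units.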

CCRF-CEM = test: In vitro antitumor activity against leukemia CCRF-CEM tumor cell lines; format: functional, cell-based, Homo sapiens; details: ccrf-cem
SK-MEL-2 = test: In vitro antitumor activity against melanoma SK-MEL-2 tumor cell lines; format: functional, cell-based, Homo sapiens; details: sk-mel-2
NCI-H522 = test: In vitro antitumor activity against NSCL NCI-H522 tumor cell lines; format: functional, cell-based, Homo sapiens; details: nci-h522
A498 = test: In vitro antitumor activity against renal A498 tumor cell lines; format: functional, cell-based, Homo sapiens; details: a498
HCT-15 = test: In vitro antitumor activity against colon HCT-15 tumor cell lines; format: functional, cell-based, Homo sapiens; details: hct-15
RXF 393 = test: In vitro antitumor activity against renal RXF 393 tumor cell lines; format: functional, cell-based, Homo sapiens; details: rxf 393
HCT-116 = test: In vitro antitumor activity against colon HCT116 tumor cell lines; format: functional, cell-based, Homo sapiens; details: hct-116
NCI-H226 = test: In vitro antitumor activity against NSCL NCI-H226 tumor cell lines; format: functional, cell-based, Homo sapiens; details: nci-h226
UACC-62 = test: In vitro antitumor activity against melanoma UACC-62 tumor cell lines; format: functional, cell-based, Homo sapiens; details: uacc-62
MDA-N = test: In vitro antitumor activity against breast MDA-N tumor cell lines; format: functional, cell-based, Homo sapiens; details: mda-n
A549 = test: In vitro antitumor activity against NSCL A549/ATCC tumor cell lines; format: functional, cell-based, Homo sapiens; details: a549
MC-38 [2] = test: Selectivity was evaluated against Murine tumor ZC38 colon adenocarcinoma cell lines- ZL1210 lymphocytic leukemia cell lines at a concentration of 0.24 ug/mL; format: functional, cell-based; details: Mus musculus
Outline: (§1)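 Disk diffusion soft agar colony formation assay; sample applied to disk (15 μL); cytotoxicity read as zone units. Differential = zone difference between a solid tumor line (murine Colon38; human colon H116, lung H125) and leukemia (murine L1210, human CEM) or normal bone marrow CFU-GM (murine/human). Solid tumor selective if differential exceeds 250 units.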

L1210 = test: Selectivity was evaluated murine tumor against ZL1210 lymphocytic leukemia cell lines- ZCFU-GM normal bone marrow cell lines at a concentration of 0.24 ug/mL; format: functional, cell-based; details: Mus musculus; outline: as §1
MC-38 [3] = test: Selectivity was evaluated against murine tumor ZC38 colon adenocarcinoma cell lines- ZCFU-GM normal bone marrow cell lines at a concentration of 0.24 ug/mL; format: functional, cell-based; details: Mus musculus; outline: as §1
Homo sapiens [4] = species: Homo sapiens; test: Activity relative to compound 3 (set to 1.0) was evaluated against H116 colon tumor cell lines; format: functional
Outline: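 Disk diffusion soft agar colony formation assay on human H116 colon tumor cells, with 15 µL of sample applied to a disk and zone units read. Relative activity = (dilution required for 500 zone units × 100)/(mg/mL), normalised to a reference compound set at 1.0.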

colon = test: Selectivity was evaluated against human ZH116 colon cell lines-CEM lymphocytic leukemia cell lines at a concentration of 0.24 ug/mL; format: functional, cell-based; outline: as §1
NCI-H125 = test: Selectivity was evaluated against human ZH125 lung non small cell carcinoma cell lines-CEM lymphocytic leukemia cell lines at a concentration of 0.24 ug/mL; format: functional, cell-based; outline: as §1

SMILES | IC50 (786-0) | IC50 (COLO 205) | IC50 (HL-60) | IC50 (MDA-MB-435) | IC50 (M14) | IC50 (MOLT-4) | IC50 (MCF7) | Concentration (Homo sapiens [1]) | IC50 (CCRF-CEM) | IC50 (SK-MEL-2) | IC50 (NCI-H522) | IC50 (A498) | IC50 (HCT-15) | IC50 (RXF 393) | IC50 (HCT-116) | IC50 (NCI-H226) | IC50 (UACC-62) | IC50 (MDA-N) | IC50 (A549) | further results
CC1=C[C@H]2O[C@@H]3[C@H](O)[C@H]4OC(=O)/C=C\C=C\[C@H]([C@@H](C)O)OCC/C(C)=C/C(=O)OC[C@@]2(CC1)[C@]4(C)[C@]31CO1 | 0.059 µM | > 10000 nM | 0.01 µM | 4 nM | < 1 nM | > 10 µM | > 10 µM | 0.14 µg/mL | > 10 µM | > 10000 nM | > 10000 nM | 9 nM | > 10 µM | 57 nM | < 0.001 µM | 7 nM | 9 nM |  |  | 
CC1=C[C@H]2O[C@@H]3C[C@H]4OC(=O)/C=C\C=C\[C@H]([C@H](C)O)OCC/C(C)=C/C(=O)OC[C@@]2(CC1)[C@]4(C)[C@]31CO1 |  |  |  |  |  |  |  | 8.6 µg/mL |  |  |  |  |  |  |  |  |  |  |  | 
CC(=O)OC(C)[C@@H](O)/C=C/C=C\C(=O)O[C@@H]1CC2O[C@@H]3C=C(C)CC[C@]3(COC(=O)/C=C(\C)CCO)[C@]1(C)[C@]21CO1 (stereo partly drawn) [13`-ACETYLTRICHOVERRIN B] | > 10 µM | 612 nM | > 10 µM | 2260 nM | 9000 nM | > 10 µM | > 10 µM | 31 µg/mL | > 10 µM | > 10000 nM | 1210 nM | 2380 nM | > 10 µM | > 10000 nM | > 10 µM | 4870 nM | 9560 nM | 5080 nM | 9.77 µM | 
CC1=C[C@H]2O[C@@H]3C[C@H]4OC(=O)/C=C\C=C\[C@H]([C@H](C)O)OCC[C@@H](C)[C@H](O)C(=O)OC[C@@]2(CC1)[C@]4(C)[C@]31CO1 [(6'R,13'S) ISORORIDIN A] | > 10 µM | 8 nM | > 10 µM | 31 nM | 10 nM | > 10 µM | > 10 µM | 0.9 µg/mL | > 10 µM | > 10000 nM | 95 nM | 6 nM | > 10 µM | 10 nM | > 10 µM |  | 2 nM | 8 nM | > 10 µM | 
CC(=O)OC[C@]12CCC(C)=C[C@H]1O[C@@H]1[C@H](O)[C@@H](OC(C)=O)[C@@]2(C)[C@]12CO2 [ANGUIDIN] | < 0.001 µM | < 1 nM | < 0.001 µM | < 1 nM | < 1 nM | < 0.001 µM | < 0.001 µM | 0.24 µg/mL | < 0.001 µM | < 1 nM | < 1 nM | < 1 nM | < 0.001 µM | < 1 nM | < 0.001 µM | < 1 nM | < 1 nM | < 1 nM | < 0.001 µM | Selectivity (MC-38 [2]): -150 zone unit; Selectivity (L1210): 150 zone unit; Selectivity (MC-38 [3]): 0 zone unit; Relative activity (Homo sapiens [4]): 423; Selectivity (colon): -100 zone unit; Selectivity (NCI-H125): 0 zone unit
CC1=C[C@H]2O[C@@H]3C[C@H]4OC(=O)/C=C\C=C\[C@H]([C@@H](C)O)OCC[C@@H](C)[C@H](O)C(=O)OC[C@@]2(CC1)[C@]4(C)[C@]31CO1 [RORIDIN A] | 0.04 µM | 3 nM | > 10 µM | 6 nM | < 1 nM | > 10 µM | > 10 µM | 0.78 µg/mL | > 10 µM | 3 nM | < 1 nM | 316 nM | > 10 µM | 2 nM | > 10 µM | 3 nM | 5 nM | 3 nM | > 10 µM | 
CC1=C[C@H]2O[C@@H]3[C@H](O)[C@H]4OC(=O)/C=C\C=C\[C@H]([C@H](C)O)OCC/C(C)=C/C(=O)OC[C@@]2(CC1)[C@]4(C)[C@]31CO1 [RORIDIN L] |  | 13 nM | > 10 µM | 20 nM | 24 nM | > 10 µM | > 10 µM | 1.3 µg/mL | > 10 µM | 24 nM | 21 nM | 19 nM | > 10 µM | > 10000 nM | > 10 µM | 91 nM | 18 nM | 21 nM | > 10 µM | 
CC1=C[C@H]2O[C@@H]3[C@H](O)[C@H]4OC(=O)/C=C\C=C\[C@@H]5O[C@H](C/C(C)=C/C(=O)OC[C@@]2(CC1)[C@]4(C)[C@]31CO1)O[C@H]5C [RORIDIN M] | > 10 µM |  | > 10 µM | 137 nM | 75 nM | > 10 µM | > 10 µM | 41 µg/mL | > 10 µM | 260 nM | 26 nM | 583 nM | 0.483 µM | 2180 nM | 0.075 µM | 157 nM | 409 nM | 83 nM | > 10 µM | 
CC1=C[C@H]2OC3C[C@@H](OC(=O)/C=C\C=C\[C@H](O)[C@H](C)O)[C@](C)([C@@]2(COC(=O)/C=C(\C)CCO)CC1)[C@]31CO1 [TRICHOVERRIN A] | > 10 µM | 1310 nM | > 10 µM | 2700 nM | 7870 nM | > 10 µM | > 10 µM | 163 µg/mL | > 10 µM | 7540 nM | 936 nM | 6960 nM | > 10 µM | > 10000 nM | > 10 µM | 8410 nM | > 10000 nM | 7780 nM | 5.44 µM | 
CC1=C[C@H]2OC3C[C@@H](OC(=O)/C=C\C=C\[C@H](O)[C@@H](C)O)[C@](C)([C@@]2(COC(=O)/C=C(\C)CCO)CC1)[C@]31CO1 [TRICHOVERRIN B] | > 10 µM | 4020 nM | > 10 µM | 5490 nM | 7100 nM | > 10 µM | > 10 µM | 175 µg/mL | > 10 µM | 8910 nM | 904 nM | 8160 nM | > 10 µM | > 10000 nM | > 10 µM | 6930 nM | > 10000 nM | > 10000 nM | 6.21 µM | 
CC1=C[C@H]2O[C@@H]3C[C@H]4OC(=O)/C=C\C=C\C(=O)OCC[C@@H](C)[C@H](O)C(=O)OC[C@@]2(CC1)[C@]4(C)[C@]31CO1 [VERRUCARIN A] |  | < 1 nM | > 10 µM | 4 nM | < 1 nM | > 10 µM | 1.2 µM | 0.78 µg/mL | > 10 µM | 8 nM | < 1 nM | 3 nM | 8.1 µM | > 10000 nM | > 10 µM | 4 nM | 5 nM | 82 nM | > 10 µM | 
CC1=C[C@H]2O[C@@H]3[C@H](O)[C@H]4OC(=O)/C=C\C=C\C(=O)OCC/C(C)=C/C(=O)OC[C@@]2(CC1)[C@]4(C)[C@]31CO1 [VERRUCARRIN M] | > 10 µM | 7 nM | > 10 µM | 14 nM | 8 nM | > 10 µM | > 10 µM | 30 µg/mL | > 10 µM | 37 nM | < 1 nM | 53 nM | 0.073 µM | 84 nM |  | 33 nM | 57 nM | 14 nM |  | 

Source: ChEMBL document CHEMBL1145117, “Structures and cytotoxic properties of trichoverroids and their macrolide analogues produced by saltwater culture of Myrothecium verrucaria” (J Med Chem, 2003)
